Results: ChEMBL document CHEMBL5055645 (J Med Chem, 2021)
Activity calls are given as the source filed them. No cut-off for these calls is given here.

Experiments:
[1] = Stability in human serum assessed as compound degradation measured at 2 mg/ml after 24 hrs at 37C by RP-HPLC analysis; type: ADME, cell-free
Outline: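 Peptide at 2 mg/mL final in 25% (v/v) pooled human male AB serum, incubated at 37 °C for 24 h. Samples quenched with equal volume acetonitrile on ice for 20 min and centrifuged at 4 °C. Supernatant diluted to 0.1 mg/mL and run on RP-HPLC. Intact peptide estimated from peak area at 215 nm.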

[2] = In vivo stability in C57BL/6J mouse serum assessed as compound degradation measured at 5 mg/kg, iv after 15 mins by LC/MS/MS analysis; type: ADME, organism-based; settings: 0.25 h
Outline: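 Mice (C57BL/6J, 8 weeks old, 20–30 g), 4 male and 4 female per group, given one i.v. dose of 5 mg/kg. Submandibular blood drawn into EDTA tubes at 15 min, 30 min, 1, 2, 4, 8 and 24 h. Plasma protein precipitated with 9:1 acetonitrile/acetic acid on ice, centrifuged, and the supernatant analysed by LC/MS/MS.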

Mus musculus [3] = test: Hyperglycemic effect in C57BL/6J mouse assessed as increase in blood glucose level at 50 microg/kg, iv measured measured after 30 mins by intraperitoneal insulin tolerance test; type: functional, organism-based; settings: dose 50.0 µg/kg
Outline: (§1)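 Female C57BL/6J mice, 8 weeks old, 20–30 g, 5 per group. After a 3 h fast they received insulin 0.75 IU/kg, then a single i.v. dose of peptide (50 or 500 μg/kg) or saline. Blood glucose read by glucometer at 15, 30 and 60 min after injection.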

Mus musculus [4] = test: Hyperglycemic effect in C57BL/6J mouse assessed as increase in blood glucose level at 500 microg/kg, iv measured measured after 30 mins by intraperitoneal insulin tolerance test; type: functional, organism-based; settings: dose 500.0 µg/kg; outline: as §1
Mus musculus [5] = test: Hyperglycemic effect in C57BL/6J mouse assessed as increase in blood glucose level at 50 microg/kg, iv measured measured up to 60 mins by intraperitoneal insulin tolerance test; type: functional, organism-based; settings: dose 50.0 µg/kg
Outline: (§2)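 Wild-type 8-week-old female mice weighing 20–30 g, 7 groups of 5. Mice fasted 3 h, then given insulin (0.75 IU/kg). […] Blood glucose read with a glucometer at 15, 30 and 60 min post-injection.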

Mus musculus [6] = test: Hyperglycemic effect in C57BL/6J mouse assessed as increase in blood glucose level at 500 microg/kg, iv measured measured up to 60 mins by intraperitoneal insulin tolerance test; type: functional, organism-based; settings: dose 500.0 µg/kg; outline: as §2

GLUCAGON [listing 1 of 2 here]
Drug degradation [1]: > 85% | Stability [2]: Unstable

GLUCAGON [listing 2 of 2 here]
Activity (Mus musculus [3]): Active | Activity (Mus musculus [4]): Active | Activity (Mus musculus [5]): Active | Activity (Mus musculus [6]): Active
